In ChEMBL document CHEMBL4330076, “Quinazolin-2,4-dione-Based Hydroxamic Acids as Selective Histone Deacetylase-6 Inhibitors for Treatment of Non-Small Cell Lung Cancer” (J Med Chem, 2019):

Key:
A549 [1] = assay: Cytotoxicity against human A549 cells after 72 hrs by MTT assay; type: functional, cell-based; conditions: A549, 72 h
Summary of the method: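 Human A549 lung cancer cells exposed to serial dilutions of inhibitor at 37 °C for 72 h. Cytotoxicity expressed as IC50.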

[2] = system: Lewis lung carcinoma cell line; assay: Potentiation of paclitaxel-induced cytotoxicity in mouse LL/2 cells assessed as combination index up to 10 uM after 72 hrs by Chou-Talalay method; type: functional
[3] = system: Lewis lung carcinoma cell line; assay: Induction of apoptosis in mouse LL/2 cells assessed as viable cells at 4 uM after 24 hrs by Annexin V/propidium iodide staining-based flow cytometric analysis (reference value: 82.3%); type: functional
[4] = system: Lewis lung carcinoma cell line; assay: Induction of apoptosis in mouse LL/2 cells assessed as early apoptotic cells at 4 uM after 24 hrs by Annexin V/propidium iodide staining-based flow cytometric analysis (reference value: 1.8%); type: functional
[5] = system: Lewis lung carcinoma cell line; assay: Induction of apoptosis in mouse LL/2 cells assessed as late apoptotic cells at 4 uM after 24 hrs by Annexin V/propidium iodide staining-based flow cytometric analysis (reference value: 8.7%); type: functional
[6] = system: Lewis lung carcinoma cell line; assay: Induction of apoptosis in mouse LL/2 cells assessed as viable cells at 4 uM after 24 hrs in presence of paclitaxel by Annexin V/propidium iodide staining-based flow cytometric analysis (reference value: 82.3%); type: functional
[7] = system: Lewis lung carcinoma cell line; assay: Induction of apoptosis in mouse LL/2 cells assessed as late apoptotic cells at 4 uM after 24 hrs in presence of paclitaxel by Annexin V/propidium iodide staining-based flow cytometric analysis (reference value: 8.7%); type: functional
A549 [8] = assay: Induction of apoptosis in human A549 cells assessed as viable cells at 4 uM after 24 hrs by Annexin V/propidium iodide staining-based flow cytometric analysis (reference value: 96.2%); type: functional
A549 [9] = assay: Induction of apoptosis in human A549 cells assessed as early apoptotic cells at 4 uM after 24 hrs by Annexin V/propidium iodide staining-based flow cytometric analysis (reference value: 1.2%); type: functional
A549 [10] = assay: Induction of apoptosis in human A549 cells assessed as necrotic cells at 4 uM after 24 hrs by Annexin V/propidium iodide staining-based flow cytometric analysis (reference value: 1.1%); type: functional
A549 [11] = assay: Induction of apoptosis in human A549 cells assessed as early apoptotic cells at 4 uM after 24 hrs in presence of paclitaxel by Annexin V/propidium iodide staining-based flow cytometric analysis (reference value: 1.2%); type: functional
[12] = system: Lewis lung carcinoma cell line; assay: Antitumor activity against mouse LL/2 cells implanted in C57BL/6 mouse assessed as tumor growth inhibition at 20 mg/kg, po qd administered for 21 consecutive days co-administered with paclitaxel at 10 mg/kg, ip qd administered for 5 days relative to control; type: functional
[13] = system: Lewis lung carcinoma cell line; assay: Antitumor activity against mouse LL/2 cells implanted in C57BL/6 mouse assessed as tumor growth inhibition at 40 to 80 mg/kg, po qd administered for 21 consecutive days relative to control; type: functional
[14] = AUC (0 to 24 hrs) in C57BL/6 mouse lung at 40 mg/kg, po administered via gavage by LC-MS/MS analysis; type: ADME, organism-based; design: time < 24 hr, dose 40 mg/kg, route oral; conditions: in vivo
[15] = AUC (0 to 24 hrs) in C57BL/6 mouse kidney at 40 mg/kg, po administered via gavage by LC-MS/MS analysis; type: ADME, organism-based; design: time < 24 hr, dose 40 mg/kg, route oral; conditions: in vivo
[16] = AUC (0 to 24 hrs) in C57BL/6 mouse plasma at 40 mg/kg, po administered via gavage by LC-MS/MS analysis; type: ADME, organism-based; design: time < 24 hr, dose 40 mg/kg, route oral; conditions: in vivo
[17] = Ratio of compound AUC (0 to 24 hrs) to ACY-1215 AUC (0 to 24 hrs) in C57BL/6 mouse lung at 40 mg/kg, po administered via gavage by LC-MS/MS analysis; type: ADME, organism-based; conditions: in vivo
[18] = Ratio of compound AUC (0 to 24 hrs) to ACY-1215 AUC (0 to 24 hrs) in C57BL/6 mouse liver at 40 mg/kg, po administered via gavage by LC-MS/MS analysis; type: ADME, organism-based; conditions: in vivo
[19] = Ratio of compound AUC (0 to 24 hrs) to ACY-1215 AUC (0 to 24 hrs) in C57BL/6 mouse kidney at 40 mg/kg, po administered via gavage by LC-MS/MS analysis; type: ADME, organism-based; conditions: in vivo
[20] = Ratio of compound AUC (0 to 24 hrs) to ACY-1215 AUC (0 to 24 hrs) in C57BL/6 mouse plasma at 40 mg/kg, po administered via gavage by LC-MS/MS analysis; type: ADME, organism-based; conditions: in vivo
[21] = Ratio of AUC (0 to 24 hrs) in lung to plasma of C57BL/6 mouse at 40 mg/kg, po administered via gavage by LC-MS/MS analysis; type: ADME, organism-based; conditions: read-out: Ratio AUC
[22] = Drug metabolism in C57BL/6 mouse liver assessed as hydrolysis metabolite formation at 40 mg/kg, po administered via gavage by LC-MS/MS analysis; type: ADME, organism-based; conditions: in vivo
[23] = Drug uptake in C57BL/6 mouse lung at 40 mg/kg, po administered via gavage by LC-MS/MS analysis; type: ADME, organism-based; conditions: in vivo
[24] = Drug uptake in C57BL/6 mouse plasma at 40 mg/kg, po administered via gavage by LC-MS/MS analysis; type: ADME, organism-based; conditions: in vivo
[25] = Drug uptake in C57BL/6 mouse lung at 40 mg/kg, po administered via gavage co-administered with paclitaxel at 10 mg/kg, ip by LC-MS/MS analysis; type: ADME, organism-based; conditions: in vivo
[26] = Drug uptake in C57BL/6 mouse liver at 40 mg/kg, po administered via gavage co-administered with paclitaxel at 10 mg/kg, ip by LC-MS/MS analysis; type: ADME, organism-based; conditions: in vivo
[27] = Drug uptake in C57BL/6 mouse plasma at 40 mg/kg, po administered via gavage co-administered with paclitaxel at 10 mg/kg, ip by LC-MS/MS analysis; type: ADME, organism-based; conditions: in vivo
[28] = Ratio of drug uptake in C57BL/6 mouse lung at 40 mg/kg, po administered via gavage co-administered with paclitaxel at 10 mg/kg, ip by LC-MS/MS analysis to drug uptake in C57BL/6 mouse lung at 40 mg/kg, po administered via gavage by LC-MS/MS analysis; type: ADME, organism-based; conditions: in vivo
[29] = Ratio of drug uptake in C57BL/6 mouse liver at 40 mg/kg, po administered via gavage co-administered with paclitaxel at 10 mg/kg, ip by LC-MS/MS analysis to drug uptake in C57BL/6 mouse liver at 40 mg/kg, po administered via gavage by LC-MS/MS analysis; type: ADME, organism-based; conditions: in vivo
[30] = Ratio of drug uptake in C57BL/6 mouse plasma at 40 mg/kg, po administered via gavage co-administered with paclitaxel at 10 mg/kg, ip by LC-MS/MS analysis to drug uptake in C57BL/6 mouse plasma at 40 mg/kg, po administered via gavage by LC-MS/MS analysis; type: ADME, organism-based; conditions: in vivo
[31] = Drug metabolism in C57BL/6 mouse lung assessed as hydrolysis metabolite formation at 40 mg/kg, po administered via gavage by LC-MS/MS analysis; type: ADME, organism-based; conditions: in vivo
[32] = Drug metabolism in C57BL/6 mouse kidney assessed as hydrolysis metabolite formation at 40 mg/kg, po administered via gavage by LC-MS/MS analysis; type: ADME, organism-based; conditions: in vivo
[33] = Drug metabolism in C57BL/6 mouse plasma assessed as hydrolysis metabolite formation at 40 mg/kg, po administered via gavage by LC-MS/MS analysis; type: ADME, organism-based; conditions: in vivo

AUC [14]: 1335 ng·h/g | AUC [15]: 1903 ng·h/g | AUC [16]: 71 ng·h/g | Ratio AUC [17]: 2.1 | Ratio AUC [18]: 4.4 | Ratio AUC [19]: 0.8 | Ratio AUC [20]: 0.2 | Kp [21]: 18.8 | Drug metabolism [22]: Metabolite_Detected | Drug uptake [23]: 212 ng/g | Cp [24]: 13 ng/mL | Drug uptake [25]: 331 ng/g | Drug uptake [26]: 719 ng/g | Cp [27]: 160 ng/mL | Ratio [28]: 1.6 | Ratio [29]: 0.9 | Ratio [30]: 12.3 | Drug metabolism [31]: Metabolite_Detected | Drug metabolism [32]: Metabolite_Detected | Drug metabolism [33]: Metabolite_Detected
Structure (SMILES): O=C(NO)c1ccc(Cn2c(=O)n(CCc3ccccc3)c(=O)c3ccccc32)cc1
IC50 (A549 [1]): 7.87 µM | CI [2]: <1 | Activity [3]: 85.8% | Activity [4]: 1.5% | Activity [5]: 10.4% | Activity [6]: 64.8% | Activity [7]: 21.2% | Activity (A549 [8]): 97.4% | Activity (A549 [9]): 1.3% | Activity (A549 [10]): 0.7% | Activity (A549 [11]): 5.4% | TGI [12]: 67.5% | TGI [13]: 63.4%
